# Assays:
# [1] = n-octanol/buffer partition coefficient, log D of the compound at pH 7.4 by HPLC method; format: physicochemical
# [2] = Biotransformation in CD1 mouse liver microsomes at 5 uM measured at 20 mins by HPLC/ESI-MS/MS analysis; format: ADME; details: read-out: Drug metabolism
# Summary of the method: (§1)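 Hepatic microsomes (male CD1 mouse, male Sprague-Dawley rat, or pooled human) at 1 mg/mL protein with 1 mg/mL BSA; substrate 5 µM. Reference sample held 0 min without cofactor; test sample run 20 min with 1 mM NADPH. Reaction quenched with 1 volume ACN, proteins spun out, supernatant analysed by HPLC/ESI-MS/MS in positive SIR. % biotransformation = (1 − area B/area A) × 100.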
# [3] = Biotransformation in Sprague-Dawley rat liver microsomes at 5 uM measured at 20 mins by HPLC/ESI-MS/MS analysis; format: ADME; details: read-out: Drug metabolism; summary of the method: as §1
# [4] = Biotransformation in human liver microsomes at 5 uM measured at 20 mins by HPLC/ESI-MS/MS analysis; format: ADME; details: read-out: Drug metabolism; summary of the method: as §1
SMILES,logD [1],"metabolised at 20 min, 5 µM [2] [%]","metabolised at 20 min, 5 µM [3] [%]","metabolised at 20 min, 5 µM [4] [%]"
CN(C)C(=O)Cc1nn(-c2ccccc2)c(=O)c2c1c1ccc(Cl)cc1n2CCCCF,3.66,–,–,–
CN(C)C(=O)Cc1nn(-c2ccc(OCCCCF)cc2)c(=O)c2c1c1ccc(Cl)cc1n2C,3.75,1,13,16
CN(C)C(=O)Cc1nn(-c2ccc(OCCCF)cc2)c(=O)c2c1c1ccc(Cl)cc1n2C,3.48,4,3,4
CN(C)C(=O)Cc1nn(-c2ccccc2)c(=O)c2c1c1ccc(Cl)cc1n2CCCF,3.38,–,–,–
COc1ccc(-n2nc(CC(=O)N(C)C)c3c4ccc(Cl)cc4n(C)c3c2=O)cc1,3.01,22,4,22
CN(C)C(=O)Cc1nn(-c2ccc(OCCOCCF)cc2)c(=O)c2c1c1ccc(Cl)cc1n2C,3.11,17,11,17
CN(C)C(=O)Cc1nn(-c2ccc(OCCOCCOCCF)cc2)c(=O)c2c1c1ccc(Cl)cc1n2C,3.08,69,52,81
CN(C)C(=O)Cc1nn(-c2ccc(OCC#CCF)cc2)c(=O)c2c1c1ccc(Cl)cc1n2C,3.54,42,25,47

# Now from value to compound:
logD [1],"metabolised at 20 min, 5 µM [2] [%]","metabolised at 20 min, 5 µM [3] [%]","metabolised at 20 min, 5 µM [4] [%]",SMILES
3.19,–,–,–,CN(C)C(=O)Cc1nn(-c2ccccc2)c(=O)c2c1c1ccc(Cl)cc1n2CCOCCOCCF
3.2,–,–,–,CN(C)C(=O)Cc1nn(-c2ccccc2)c(=O)c2c1c1ccc(Cl)cc1n2CCOCCF
2.97,21,14,10,CN(C)C(=O)Cc1nn(-c2ccccc2)c(=O)c2c1c1ccc(Cl)cc1n2C
3.12,0,2,0,CN(C)C(=O)Cc1nn(-c2ccc(OCCF)cc2)c(=O)c2c1c1ccc(Cl)cc1n2C
3.62,53,41,76,CN(C)C(=O)Cc1nn(-c2ccc(OC/C=C/CF)cc2)c(=O)c2c1c1ccc(Cl)cc1n2C
3.48,31,44,38,CN(C)C(=O)Cc1nn(-c2ccccc2)c(=O)c2c1c1ccc(Cl)cc1n2C/C=C/CF
3.09,5,14,19,CN(C)C(=O)Cc1nn(-c2ccccc2)c(=O)c2c1c1ccc(Cl)cc1n2CCF
3.44,39,26,30,CN(C)C(=O)Cc1nn(-c2ccccc2)c(=O)c2c1c1ccc(Cl)cc1n2CC#CCF

# Reference: ChEMBL document CHEMBL3612023, “Synthesis and in vitro characterization of novel fluorinated derivatives of the TSPO 18 kDa ligand SSR180575” (Eur J Med Chem, 2015)
